Assay results published in ChEMBL document CHEMBL3797032, “Synthesis and in vitro growth inhibitory activity of novel silyl- and trityl-modified nucleosides” (Bioorg Med Chem, 2016).

What was measured:
[1] = Growth inhibition of human Caco2 cells assessed as cell viability at 100 uM incubated for 24 hrs by MTT assay; assay type: functional; settings: Caco-2, 24 h, read-out: Activity
Method in brief: (§1)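 Leukemic lines (HL-60, K562, Jurkat) grown in suspension in RPMI-1640 + 10% heat-inactivated FBS. Colorectal HT-29 and Caco-2 grown adherent in DMEM + 5–10% FBS. Cells kept at 37 °C, 5% CO2, and checked for viability by trypan blue before use. Single final concentration 100 μM for 24 h at 37 °C, camptothecin as positive control. MTT read-out with formazan dissolved in DMSO; viability expressed relative to untreated control set at 100%.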

[2] = Growth inhibition of human HL60 cells assessed as cell viability at 100 uM incubated for 24 hrs by MTT assay; assay type: functional; settings: HL-60, 24 h, read-out: Activity; method in brief: as §1
[3] = Growth inhibition of human WBC cells assessed as cell viability at 100 uM incubated for 24 hrs by MTT assay; assay type: cell-based; settings: WBC cells (white blood cells), read-out: Activity
Method in brief: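 Freshly isolated human peripheral leucocytes from volunteers, exposed at a single final concentration of 100 μM for 24 h, camptothecin as comparator. Viability read by MTT assay with formazan dissolved in DMSO.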

HT-29 = assay: Growth inhibition of human HT-29 cells assessed as cell viability at 100 uM incubated for 24 hrs by MTT assay; assay type: functional; settings: HT-29, 24 h, read-out: Activity; method in brief: as §1
K562 = assay: Growth inhibition of human K562 cells assessed as cell viability at 100 uM incubated for 24 hrs by MTT assay; assay type: functional; settings: K562, 24 h, read-out: Activity; method in brief: as §1
Jurkat = assay: Growth inhibition of human Jurkat cells assessed as cell viability at 100 uM incubated for 24 hrs by MTT assay; assay type: functional; settings: read-out: Activity; method in brief: as §1
[4] = Growth inhibition of human U373 cells assessed as reduction in cell viability incubated for 72 hrs by MTT assay; assay type: functional, U-373MG ATCC; settings: U373 MG
Method in brief: (§2)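 Glioma cells grown adherent: Hs683 in DMEM + 5–10% FBS, U373 in Earle's MEM + 10% FBS and 1 mM sodium pyruvate; trypan blue viability check before use. Exposed for 72 h to 0.01–100 μM, narciclasine as positive control. MTT read-out with formazan dissolved in DMSO; GI50 is the concentration giving 50% growth reduction versus untreated controls.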

[5] = Growth inhibition of human Hs683 cells assessed as reduction in cell viability incubated for 72 hrs by MTT assay; assay type: functional; settings: Hs 683, 72 h; method in brief: as §2

Compound | viability at 100 µM [1] [%] | viability at 100 µM [2] [%] | viability at 24 h, 100 µM [3] [%] | viability at 100 µM (HT-29) [%] | viability at 100 µM (K562) [%] | viability at 100 µM (Jurkat) [%] | GI50 [4] [µM] | GI50 [5] [µM]
CC[C@@]1(O)C(=O)OCc2c1cc1n(c2=O)Cc2cc3ccccc3nc2-1 [CAMPTOTHECIN] | 12.8 | 23.4 | 34.6 | 11.4 | 39.6 | 8.9 | – | –
CC(C)[Si]1(C(C)C)OC[C@H]2O[C@@H](n3ccc(=O)[nH]c3=O)C(=O)[C@@H]2O[Si](C(C)C)(C(C)C)O1 | – | – | – | – | – | – | 71 | 70
Cc1cn([C@@H]2O[C@@H]3CO[Si](C(C)C)(C(C)C)O[Si](C(C)C)(C(C)C)O[C@H]3[C@H]2O)c(=O)[nH]c1=O | – | – | – | – | – | – | 87 | 91
O=C1N[C@@H]2C(=C[C@H](O)[C@@H](O)[C@H]2O)c2cc3c(c(O)c21)OCO3 [NARCICLASINE] | – | – | – | – | – | – | 0.029 | 0.04
CC(C)C(C)(C)[Si](C)(C)OC[C@H]1O[C@@H](n2ccc(=O)[nH]c2=O)[C@H](O)[C@@H]1O | – | – | – | – | – | – | > 100 | > 100
Cc1cn([C@@H]2O[C@H](CO[Si](C)(C)C(C)(C)C(C)C)[C@@H](O)[C@H]2O)c(=O)[nH]c1=O | – | – | – | – | – | – | 68 | 64
Cc1cn([C@@H]2O[C@H](CO[Si](C)(C)C(C)(C)C)[C@@H](O)[C@H]2O)c(=O)[nH]c1=O | – | – | – | – | – | – | > 100 | 77
CC(C)[Si]1(C(C)C)OC[C@H]2O[C@@H](n3ccc(=O)[nH]c3=O)[C@H](O)[C@@H]2O[Si](C(C)C)(C(C)C)O1 | – | – | – | – | – | – | 81 | 83
CC(C)(C)[Si](OC[C@H]1O[C@@H](n2ccc(N)nc2=O)[C@H](O)[C@@H]1O)(c1ccccc1)c1ccccc1 | 37.2 | 26 | 100 | 25.6 | 35.6 | 16 | 28 | 40
CC(=O)O[C@@H]1[C@H](OC(C)=O)[C@@H](CO[Si](c2ccccc2)(c2ccccc2)C(C)(C)C)O[C@H]1n1ccc(=O)[nH]c1=O | > 50 | 11.2 | 100 | > 50 | 35.5 | > 50 | 32 | 29
CC(C)(C)[Si](C)(C)OC[C@H]1O[C@@H](n2ccc(=O)[nH]c2=O)[C@H](O)[C@@H]1O | – | – | – | – | – | – | 71 | 84
CC(C)(C)[Si](OC[C@H]1O[C@@H](n2ccc(=O)[nH]c2=O)[C@H](O)[C@@H]1O)(c1ccccc1)c1ccccc1 | 37.4 | 5.6 | 61.5 | 29.4 | 9.4 | 6.3 | 36 | 35
COc1ccc(C(OC[C@H]2O[C@@H](n3ccc(=O)[nH]c3=O)[C@H](O)[C@@H]2O)(c2ccccc2)c2ccc(OC)cc2)cc1 | 26.1 | 6.5 | 82.7 | 27.8 | 8.3 | 5.2 | 40 | 39
CC(=O)O[C@@H]1[C@H](OC(C)=O)[C@@H](CO[Si](c2ccccc2)(c2ccccc2)C(C)(C)C)O[C@H]1n1ccc(=O)n(C(=O)c2ccccc2)c1=O | – | – | – | – | – | – | 26 | 35
CC(C)(C)[Si](OC[C@H]1O[C@@H](n2cnc3c(N)ncnc32)[C@H](O)[C@@H]1O)(c1ccccc1)c1ccccc1 | > 50 | 27.9 | 59.3 | > 50 | 45.5 | 18.3 | 44 | 46
COc1ccc(C(OC[C@H]2O[C@@H](n3ccc(=O)[nH]c3=O)[C@H](OC(C)=O)[C@@H]2OC(C)=O)(c2ccccc2)c2ccc(OC)cc2)cc1 | > 50 | > 50 | 100 | > 50 | > 50 | > 50 | 40 | 28
Cc1cn([C@@H]2O[C@H](CO[Si](c3ccccc3)(c3ccccc3)C(C)(C)C)[C@@H](O)[C@H]2O)c(=O)[nH]c1=O | – | – | – | – | – | – | 25 | 27
CC(C)[Si]1(C(C)C)OC[C@H]2O[C@@H](n3ccc(=O)n(C(=O)c4ccccc4)c3=O)[C@H](O)[C@@H]2O[Si](C(C)C)(C(C)C)O1 | – | – | – | – | – | – | 29 | 29
COc1ccc(C(OC[C@H]2O[C@@H](n3ccc(=O)n(C(=O)c4ccccc4)c3=O)[C@H](OC(C)=O)[C@@H]2OC(C)=O)(c2ccccc2)c2ccc(OC)cc2)cc1 | – | – | – | – | – | – | 39 | 44
